The source of these data is PMC4148159 (Journal of Medicinal Chemistry, 2014).

The target of one test is LPA2 (Homo sapiens, UniProt Q9HBW0). Nature of the test: Fura-2AM Ca2+ mobilization, agonist mode, LPA2 DKO MEF cells. The test is classed as cell-based. The following applies: for LPA2 agonist activity (in words): Ca2+ mobilization, SAR discussion.
In test [1] the target is T1, LPA4 (Mus musculus, UniProt Q8BLG2). In words: Ca2+ mobilization antagonist screen against LPA 18:1, LPA4. Conditions: coapplied with LPA 18:1. The class given is cell-based, human.
Test [2] concerns the target T2, LPA3 (Homo sapiens, UniProt Q9UBY5).
T2 sequence (Q9UBY5 1-353): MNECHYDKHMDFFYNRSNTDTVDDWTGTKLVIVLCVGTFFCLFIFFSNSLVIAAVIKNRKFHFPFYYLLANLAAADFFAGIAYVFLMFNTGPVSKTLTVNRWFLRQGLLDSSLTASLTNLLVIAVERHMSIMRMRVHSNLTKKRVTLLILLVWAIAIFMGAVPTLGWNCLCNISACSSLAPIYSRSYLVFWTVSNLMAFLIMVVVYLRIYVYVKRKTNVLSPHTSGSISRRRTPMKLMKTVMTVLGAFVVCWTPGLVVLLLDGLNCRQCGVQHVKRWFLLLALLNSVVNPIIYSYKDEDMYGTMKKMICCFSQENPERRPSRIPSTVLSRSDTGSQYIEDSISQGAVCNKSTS
Nature of the test: Ca2+ mobilization antagonist screen against LPA 18:1, LPA3. The test is classed as cell-based. On the technique in general: A change in cytosolic calcium serves as a functional read-out for many receptors and channels.

The subject of test [3] is Vector control cells (DKO MEF, RH7777, CHO, B103). In words: Fura-2AM Ca2+ mobilization in empty vector control cells. The test is classed as cell-based. Conditions: read-out: vector EC50. In outline: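 Cells were loaded with Fura-2AM, and transient Ca2+ mobilization was read as fluorescence on a robotic plate reader. Receptor-expressing lines were CHO (LPA4), DKO MEF (LPA2), RH7777 (LPA1/3) and B103 (LPA5). Vector controls were the same lines transduced with empty vector. […] Values are means of three assays.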

The target of test [4] is T3, LPA5 (Homo sapiens, UniProt Q9H1C0). Nature of the test: Ca2+ mobilization antagonist screen against LPA 18:1, LPA5. The class given is cell-based. The following applies: coapplied with LPA 18:1.
The target of another test is LPA1 (Homo sapiens, UniProt Q92633). Nature of the test: Ca2+ mobilization antagonist screen against LPA 18:1, LPA1. The test is classed as cell-based. Conditions: coapplied with LPA 18:1.
The next test has as its system apoptosis. The following applies: cell-based models of apoptosis; cited from earlier work.
Test [5] concerns radiation-induced apoptosis. Conditions: mice suffering from the acute hematopoietic radiation syndrome; cited from earlier work.
Test [6] addresses T1, LPA4. In words: Fura-2AM Ca2+ mobilization, agonist mode, LPA4 CHO cells. The test is classed as cell-based, human. Conditions: read-out: LPA4 Emax.
In test [7] the target is T3, LPA5. Nature of the test: Fura-2AM Ca2+ mobilization, agonist mode, LPA5 B103 cells. The class given is cell-based. Conditions: B103, read-out: LPA5 Emax.
Test [8] concerns the target T2, LPA3. In words: Fura-2AM Ca2+ mobilization, agonist mode, LPA3-expressing cells. The test is classed as cell-based. The following applies: read-out: LPA3 Emax.

LPA2, sequence (Q9HBW0 whole entry): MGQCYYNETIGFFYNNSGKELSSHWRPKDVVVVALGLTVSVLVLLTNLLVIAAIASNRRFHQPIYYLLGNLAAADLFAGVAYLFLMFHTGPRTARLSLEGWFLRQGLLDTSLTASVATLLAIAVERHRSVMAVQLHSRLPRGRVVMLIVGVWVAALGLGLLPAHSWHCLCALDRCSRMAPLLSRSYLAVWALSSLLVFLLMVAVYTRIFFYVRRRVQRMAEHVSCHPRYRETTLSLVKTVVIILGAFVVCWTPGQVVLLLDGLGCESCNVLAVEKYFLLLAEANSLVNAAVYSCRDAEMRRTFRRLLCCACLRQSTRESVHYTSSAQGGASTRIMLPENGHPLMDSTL
T1 sequence (Q8BLG2 whole entry): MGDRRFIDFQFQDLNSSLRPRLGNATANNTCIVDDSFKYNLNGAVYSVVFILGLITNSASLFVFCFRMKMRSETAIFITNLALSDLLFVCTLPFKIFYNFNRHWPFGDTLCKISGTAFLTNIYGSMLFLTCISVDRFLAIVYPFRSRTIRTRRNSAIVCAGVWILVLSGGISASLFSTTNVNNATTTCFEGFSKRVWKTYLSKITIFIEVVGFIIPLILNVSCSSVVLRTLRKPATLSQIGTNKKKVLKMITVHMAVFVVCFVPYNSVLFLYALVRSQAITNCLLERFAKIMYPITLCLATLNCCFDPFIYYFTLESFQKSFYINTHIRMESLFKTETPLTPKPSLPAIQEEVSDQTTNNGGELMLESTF
T3 sequence (Q9H1C0 whole entry): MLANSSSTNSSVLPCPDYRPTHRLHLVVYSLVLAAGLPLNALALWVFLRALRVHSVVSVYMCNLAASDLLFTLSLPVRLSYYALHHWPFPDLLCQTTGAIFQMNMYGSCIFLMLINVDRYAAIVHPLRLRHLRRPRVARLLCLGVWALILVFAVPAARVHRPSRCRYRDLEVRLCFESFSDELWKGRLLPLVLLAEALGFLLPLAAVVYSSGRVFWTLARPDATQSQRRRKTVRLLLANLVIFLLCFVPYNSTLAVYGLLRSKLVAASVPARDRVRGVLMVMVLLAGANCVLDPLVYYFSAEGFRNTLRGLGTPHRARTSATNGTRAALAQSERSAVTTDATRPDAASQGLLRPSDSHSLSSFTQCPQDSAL
LPA1, sequence (Q92633 whole entry): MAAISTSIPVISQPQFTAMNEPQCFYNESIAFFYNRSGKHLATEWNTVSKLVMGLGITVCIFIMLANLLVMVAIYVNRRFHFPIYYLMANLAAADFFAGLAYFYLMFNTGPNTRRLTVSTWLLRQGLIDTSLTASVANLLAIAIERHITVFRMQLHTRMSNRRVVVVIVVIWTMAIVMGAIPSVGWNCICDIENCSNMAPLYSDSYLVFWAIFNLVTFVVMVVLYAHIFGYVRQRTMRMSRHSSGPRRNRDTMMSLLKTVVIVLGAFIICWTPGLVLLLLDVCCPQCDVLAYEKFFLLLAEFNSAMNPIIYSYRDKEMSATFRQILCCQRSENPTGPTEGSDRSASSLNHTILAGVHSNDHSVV

As for `O=C(O)c1ccccc1S(=O)(=O)NCCCN1C(=O)c2cccc3cccc(c23)C1=O` [Compound 4, 2-(N-(3-(1,3-dioxo-1H-benzo[de]isoquinolin-2(3H)-yl)propyl)sulfamoyl)benzoic acid], the EC50 on LPA2 is around 2 µM; in test [3], above 10 µM. For the same molecule, on LPA4 [1], the “LPA4 inhibition (antagonist activity)” value is on record as “without activating or inhibiting”. On LPA3 [2], this molecule registered an IC50 above 10 µM. Also, the “LPA5 inhibition (antagonist activity)” value on LPA5 [4] was “without activating or inhibiting”. For the same molecule, the “LPA1 inhibition (antagonist activity)” value at LPA1 is reported as “without activating or inhibiting”.
As to `O=C(O)c1ccccc1S(=O)(=O)NCCCCN1C(=O)c2cccc3cccc(c23)C1=O` [Compound 5], the EC50 in test [3] is above 10 µM.
The same measure, in the same setting: the figure for `O=C(O)c1ccccc1S(=O)(=O)NCCCCCN1C(=O)c2cccc3cccc(c23)C1=O` [Compound 6] is above 10 µM.
Consider `O=C(O)c1ccccc1S(=O)(=O)NCCCCN1C(=O)c2ccccc2C1=O` [Compound 7a, 2-[4-(1,3-Dioxo-1,3-dihydroisoindol-2-yl)butylsulfamoyl]benzoic acid], for which the concentration for a half-maximal effect (EC50) (on LPA2; in test [3]) was above 10 µM each time.
Consider `O=C1C(=O)N(CCCCNS(=O)(=O)c2ccccc2C(=O)O)c2ccccc21` [Compound 7b, 2-(N-(4-(2,3-dioxoindolin-1-yl)butyl)sulfamoyl)benzoic acid], for which the concentration giving a half-maximal response (EC50) (at LPA2; in [3]) was above 10 µM throughout.
Turning to `COc1ccc(C(=O)O)c(S(=O)(=O)NCCCCN2C(=O)c3cccc4cccc(c34)C2=O)c1` [Compound 8a], the “LPA2 agonist activity (in words)” value on LPA2 was “very weak agonist activity”. For the same molecule, the concentration for a half-maximal effect (EC50) in test [3] was above 10 µM.
`O=C(O)c1ccc(Br)cc1S(=O)(=O)NCCCCN1C(=O)c2cccc3cccc(c23)C1=O` [Compound 8b]: at LPA2, the “LPA2 agonist activity (in words)” value was “more potent than compound 4”. The EC50 in [3] is above 10 µM.
As to `O=C(O)c1cc(Br)ccc1S(=O)(=O)NCCCCN1C(=O)c2cccc3cccc(c23)C1=O` [Compound 8c], the EC50 in test [3] is above 10 µM.
The same measure, in the same setting: the figure for `O=C(O)c1ccc2c(c1)S(=O)(=O)N(CCCCN1C(=O)c3cccc4cccc(c34)C1=O)C2=O` [Compound 9, 2-(4-(1,3-dioxo-1H-benzo[de]isoquinolin-2(3H)-yl)butyl)-3-oxo-2,3-dihydrobenzo[d]isothiazole-6-carboxylic acid 1,1-dioxide] is above 10 µM.
For `O=C(O)c1ccc(C(=O)O)c(S(=O)(=O)NCCCCN2C(=O)c3cccc4cccc(c34)C2=O)c1` [Compound 10, 2-(N-(4-(1,3-dioxo-1H-benzo[de]isoquinolin-2(3H)-yl)butyl)sulfamoyl)terephthalic acid], the “LPA2 agonist activity (in words)” value at LPA2 was “considerably less potent than the compound 9”. In addition, the concentration for a half-maximal effect (EC50) in test [3] is above 10 µM.
For `O=C(O)c1cccc(S(=O)(=O)NCCCCN2C(=O)c3cccc4cccc(c34)C2=O)c1` [Compound 11a] the same measures were “abolished the activity at LPA2” and above 10 µM.
For `O=C(O)c1ccc(S(=O)(=O)NCCCCN2C(=O)c3cccc4cccc(c34)C2=O)cc1` [Compound 11b] the same measures were “abolished the activity at LPA2” and above 10 µM.
Turning to `O=C(O)c1cc(F)ccc1S(=O)(=O)NCCCCN1C(=O)c2cccc3cccc(c23)C1=O` [Compound 11c], in test [3], the EC50 is above 10 µM.
Still for that read-out and setting: then `O=C(O)c1cc(Cl)ccc1S(=O)(=O)NCCCCN1C(=O)c2cccc3cccc(c23)C1=O` [Compound 11d, 5-chloro-2-(N-(4-(1,3-dioxo-1H-benzo[de]isoquinolin-2(3H)-yl)butyl)sulfamoyl)benzoic acid], with above 10 µM.
`O=C(O)c1ccccc1SCCCN1C(=O)c2cccc3cccc(c23)C1=O` [GRI-977143]: the antiapoptotic efficacy result in the test on apoptosis is given as “showed antiapoptotic efficacy”. For the same molecule, the “efficacy against radiation-induced apoptosis” value in [5] was “modestly efficacious”. Also, in [3], the EC50 is above 10 µM.
With `CCCCCCCC/C=C\CCCCCCCC(=O)OC[C@@H](O)COP(=O)(O)O` [LPA 18:1, 1-acyl-2-hydroxy-sn-3-glycerophosphate], the maximal response (Emax) on LPA4 [6] amounted to 100%; on LPA2 (MEF, read-out: LPA2 Emax), 100%; on LPA5 [7], 100%; on LPA3 [8], 100%. Besides, the 50% effective concentration (EC50) in [3] is above 10 µM.

As a reminder, the EC50 is the concentration at which the effect is half-maximal. By IC50 is commonly meant the concentration that gives 50% inhibition. As a reminder, the Emax is the maximal effect, on the per cent scale that the assay sets.
